The nature of assay [1]: inhibitors of TNFa-induced NFkB p65 translocation, primary screen, imaging, HUVEC, MLSMR starter and 10KST1 sets (AID 438;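 active means inhibition above 20% together with a positive visual image hit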;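 further: compound added about 3h40 before a 20 min TNFalpha stimulation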;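 on inhibition: signal is the nuclear over cytoplasmic p65 intensity ratio per well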). The note with it: HUVEC TNFa-induced p65 nuclear translocation; cell count: measured here: nuclei count (cytotoxicity indicator), at 2.08 µM; inhibition: at 2 µM, stronger effect = higher value, 0% TNFa-plus-vehicle, 100% no-TNFa wells.
Assay [2] in a line: inhibitors of mutant huntingtin aggregation, primary screen, imaging, exon1htt(103Q)mCFP cells, high-content imaging (AID 483;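 active means visual image review flags a hit and inhibition of aggregation exceeds 20%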;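 further: compound exposure lasted 3 days before fixation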;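 on nuclei count: percent of the per-plate median nuclei count of sample wells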). The note with it: exon1htt(103Q)mCFP cell line, aggregate imaging, at 2 µM; inhibition of aggregation: stronger effect = higher value; nuclei count: measured here: cell count, toxicity.
Assay [3] can be described thus: inhibitors of E-selectin induction by TNFa, primary screen, imaging, HUVEC, immunofluorescence, MLSMR starter and 10KST1 sets (AID 487;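 active means visually confirmed hit in the image check and inhibition above 20%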;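 on inhibition: signal is fraction of cell area covered by stained E-selectin grains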;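 on nuclei count: 100% = median nuclei count of all wells on the same plate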). The note with it: HUVEC TNFalpha-induced E-selectin immunofluorescence imaging, at 2 µM; inhibition: stronger effect = higher value; nuclei count: measured here: cell number, toxicity.
Assay [4] addresses Voltage-gated potassium channel subunit beta-2 (Rattus norvegicus) (UniProt P62483). Briefly: KvBeta enzyme negative modulators, primary screen, biochemical, NADPH fluorescence (AID 622;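 active means fluorescence slope higher than the sample average by over 3 SD, cut at about -0.22 in these data, passing the limit was not always enough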;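 further: slope of raw intensity against log time taken from 70 to 1610 s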). The note with it: recombinant KvBeta, 4-cyanobenzaldehyde reduction, at 10 µM, stronger effect = higher value.
Assay [5] shares this target. Briefly: KvBeta positive modulators, primary screen, biochemical, NADPH fluorescence (AID 623;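 active means NADPH fluorescence slope more negative than the mean of all samples by about 3 SD, 99.7% confidence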;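 further: fluorescence intensity change per second fitted from 20 to 320 s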). The note with it: Recombinant KvBeta, NADPH fluorescence decrease slope, 10 min; at 10 µM; stronger effect = lower value.
Assay [6] has as its target Muscarinic acetylcholine receptor M4 (Homo sapiens) (UniProt P08173). Briefly: compounds altering M4/GIRK thallium flux, either direction, primary screen, M4 allosteric agonist project, cell-based, HEK293 M4/GIRK, BTC-AM (AID 625;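 active means fluorescence slope after compound addition differing from the mean of all tested samples at 99.7% confidence, mostly higher but some lower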;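 further: thallium influx through GIRK channels coupled to M4 in HEK293 cells with BTC-AM dye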). The note with it: at 10 µM, actives lie on both sides. A digest of the protocol:
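Material – HEK293 cells with M4 receptor and GIRK channels · Buffer or medium – pH 7.3 thallium assay buffer · Doses – one dose, 10 µM final · Timing – cells overnight at 37 °C, BTC-AM loading 1 h, reads 2 min total · Measured by – kinetic fluorescence with BTC-AM dye · Controls – carbachol and DMSO controls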

The nature of assay [7]: inhibitors of Sendai virus-induced IRF3 signaling, primary screen, TLR/RLR signaling modifier project, cell-based, Sendai virus stimulus, luciferase, 10K MLSCN set (AID 602276;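 active means inhibition at or above 50% at 10 µM; inactive means inhibition below 50%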;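 further: firefly luciferase from ISG56 promoter only with Renilla not read in this screen; 0% = Sendai virus plus DMSO and 100% = medium plus DMSO without virus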). The note with it: HEK293 RL24 IRF3 luciferase reporter, at 10 µM, stronger effect = higher value.
Assay [8] is described as follows: inhibitors of poly I:C-induced TLR3 signaling, primary screen, cell-based, poly I:C stimulus, luciferase, 10K MLSCN set (AID 602277). The note with it: HEK293-TLR3 RL24 IRF3 luciferase reporter, at 10 µM, stronger effect = higher value.

Structures are written as SMILES. Activity calls are given as the source filed them.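 How the source made its calls, unless noted: active means inhibition of the reporter signal at or above 50%; inactive means inhibition below 50%.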

Sequence of Muscarinic acetylcholine receptor M4 (Homo sapiens) (P08173 whole entry, looked up): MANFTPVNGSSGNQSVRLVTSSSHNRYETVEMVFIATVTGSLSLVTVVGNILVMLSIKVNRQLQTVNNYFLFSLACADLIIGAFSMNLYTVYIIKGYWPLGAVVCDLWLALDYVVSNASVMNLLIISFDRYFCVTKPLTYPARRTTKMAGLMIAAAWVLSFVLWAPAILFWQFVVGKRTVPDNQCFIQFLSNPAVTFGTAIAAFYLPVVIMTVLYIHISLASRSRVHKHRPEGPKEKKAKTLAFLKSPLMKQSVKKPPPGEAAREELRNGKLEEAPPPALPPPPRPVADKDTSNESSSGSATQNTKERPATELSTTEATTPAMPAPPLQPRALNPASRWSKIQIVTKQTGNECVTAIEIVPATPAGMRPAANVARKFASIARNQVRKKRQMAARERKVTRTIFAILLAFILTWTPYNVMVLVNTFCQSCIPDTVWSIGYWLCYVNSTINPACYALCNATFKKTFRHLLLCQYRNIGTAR
Sequence of Voltage-gated potassium channel subunit beta-2 (Rattus norvegicus) (P62483 whole entry, looked up): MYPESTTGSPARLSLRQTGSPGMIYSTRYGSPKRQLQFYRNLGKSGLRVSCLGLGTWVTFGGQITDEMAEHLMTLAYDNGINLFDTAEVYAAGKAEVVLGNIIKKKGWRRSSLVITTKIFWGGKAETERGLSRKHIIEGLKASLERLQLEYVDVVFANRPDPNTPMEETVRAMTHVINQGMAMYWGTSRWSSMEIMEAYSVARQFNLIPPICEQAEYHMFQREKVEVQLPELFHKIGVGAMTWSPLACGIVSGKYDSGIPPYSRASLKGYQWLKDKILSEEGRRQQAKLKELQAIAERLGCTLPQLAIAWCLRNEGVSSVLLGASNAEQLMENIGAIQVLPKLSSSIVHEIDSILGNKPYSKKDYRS

`O=C(NC12CC3CC(CC(C3)C1)C2)C1CCCN1C(=O)NC1CCCCC1` (centres undefined): in assay [1], the cell count was 559. Besides, the inhibition in assay [1] was -1.3% (inactive); in assay [3], -17.6% (inactive); in assay [7], -2.83% (inactive); in assay [8], 28.4% (inactive). The inhibition of aggregation in assay [2] is 15.8% (inactive). Also, the results for the nuclei count in assay [2] and in assay [3] were 96.2% and 110%, respectively. The fluorescence slope in assay [4] is -0.284 (inactive); in assay [6], 0.00682 (inactive). Besides, in assay [5], the NADPH fluorescence slope was -3.2e-05 (inactive).
In the case of `Cn1nc(-c2ccc(C(=O)N3CCN(c4ccccc4)CC3)cc2)c2ccccc2c1=O`, the cell count in assay [1] was 769. Further, the inhibition in assay [1] was -4% (inactive); in assay [3], -13.7% (inactive); in assay [7], -31.8% (inactive); in assay [8] it was -26.4% (inactive). Further, in assay [2], the inhibition of aggregation is 10.9% (inactive). Also, the figures for the nuclei count in assay [2] and in assay [3] were 90.3% and 110%, respectively. For the same compound, the values for the fluorescence slope in assay [4] and in assay [6] were -0.552 (inactive) and 0.00744 (inactive), respectively. For the same compound, in assay [5], the NADPH fluorescence slope was -4.4e-05 (inactive).
Regarding `N#CCSc1nc2c(c(C3CC=CCC3)c1C#N)CCC2` (centres undefined), the cell count in assay [1] was 436. For the same compound, the inhibition in assay [1] is 8% (inactive); in assay [3] it was -44.5% (inactive); in assay [7], -0.626% (inactive); in assay [8], 27.7% (inactive). Further, the inhibition of aggregation in assay [2] is -9.6% (inactive). The values for the nuclei count in assay [2] and in assay [3] were 100% and 112%, respectively. Besides, the values for the fluorescence slope in assay [4] and in assay [6] were -0.552 (inactive) and 0.00409 (inactive), respectively. Also, the NADPH fluorescence slope in assay [5] is -1.6e-05 (inactive).
Consider `CCOC(=O)C1=C(C)Nc2ncnn2C1c1ccccc1F` (centres undefined), for which the cell count in assay [1] came out at 469. Moreover, the inhibition in assay [1] was -5.9% (inactive); in assay [3], -49.3% (inactive); in assay [7], -5.35% (inactive); in assay [8], -2.56% (inactive). In addition, the inhibition of aggregation in assay [2] is -7.1% (inactive). Moreover, the nuclei count in assay [2] was 81.7%; in assay [3] it was 102%. The fluorescence slope is -0.559 (inactive) in assay [4] and 0.00641 (inactive) in assay [6]. In assay [5], the NADPH fluorescence slope is -1.9e-05 (inactive).
Regarding `CCOC(=O)Nc1sc(=S)n(C)c1C`, the cell count in assay [1] is 719. For the same compound, the inhibition was -12.5% (inactive) in assay [1], 15.9% (inactive) in assay [3], 12.9% (inactive) in assay [7] and 28.8% (inactive) in assay [8]. The inhibition of aggregation in assay [2] was -2.4% (inactive). The nuclei count amounted to 95.3% in assay [2] and 95.4% in assay [3]. Besides, the values for the fluorescence slope in assay [4] and in assay [6] were -0.545 (inactive) and 0.00684 (inactive), respectively. Besides, the NADPH fluorescence slope in assay [5] was 2.1e-05 (inactive).
As for `COc1cc(NC(=O)Cc2cccs2)ccc1-n1cnnn1`, the cell count in assay [1] was found to be 299. For the same compound, the inhibition is 0% (inactive) in assay [1], -50.9% (inactive) in assay [3], 18.4% (inactive) in assay [7] and 21.1% (inactive) in assay [8]. The inhibition of aggregation in assay [2] is -26.9% (inactive). In addition, the nuclei count turned out to be 100% in assay [2] and 112% in assay [3]. Also, the values for the fluorescence slope in assay [4] and in assay [6] were -0.543 (inactive) and 0.00442 (inactive), respectively. Further, the NADPH fluorescence slope in assay [5] is -3.6e-05 (inactive).
For the compound `CC(=O)N(c1ccc(N(C(C)=O)S(=O)(=O)c2cccs2)cc1)S(=O)(=O)c1cccs1`, the cell count in assay [1] was 458. For the same compound, the inhibition in assay [1] is 1.3% (inactive); in assay [3] it was -45.8% (inactive); in assay [7] it was 4.25% (inactive); in assay [8], 7.23% (inactive). For the same compound, in assay [2], the inhibition of aggregation was 11.2% (inactive). In addition, the nuclei count was found to be 99.2% in assay [2] and 99.4% in assay [3]. For the same compound, the fluorescence slope in assay [4] was -0.472 (inactive); in assay [6], 0.00408 (inactive). Also, the NADPH fluorescence slope in assay [5] was -0.000256 (inactive).
For `CC(C)[C@H](NC(=O)OC(C)(C)C)c1nnc(S(=O)(=O)Cc2c(F)cccc2Cl)o1`, in assay [1], the cell count was found to be 570. Moreover, the inhibition in assay [1] was 10.7% (inactive); in assay [3], 36.5% (inactive); in assay [7], 32.2% (inactive); in assay [8], 21.7% (inactive). The inhibition of aggregation in assay [2] is -0.1% (inactive). Further, the nuclei count in assay [2] came out at 89.7%; in assay [3], 101%. Besides, the fluorescence slope in assay [4] was -0.521 (inactive); in assay [6] it was 0.00242 (inactive). Moreover, the NADPH fluorescence slope in assay [5] is -0.000188 (inactive).
Turning to `CCCc1cc(C(N)=O)c(NC(=O)c2ccco2)s1`, the cell count in assay [1] turned out to be 356. In addition, the inhibition in assay [1] is -5.6% (inactive); in assay [3] it was -45% (inactive); in assay [7] it was -0.517% (inactive); in assay [8], -22.9% (inactive). The inhibition of aggregation in assay [2] is 2.7% (inactive). Moreover, the nuclei count in assay [2] worked out at 97.2%; in assay [3], 111%. Further, the results for the fluorescence slope in assay [4] and in assay [6] were -0.54 (inactive) and 0.00337 (inactive), respectively. Moreover, the NADPH fluorescence slope in assay [5] is -5.6e-05 (inactive).
Consider `Clc1ccc(SCCCCn2ccnc2)cc1`, for which, in assay [1], the cell count was determined as 289. The inhibition in assay [1] was -10.4% (inactive); in assay [3] it was -114% (inactive); in assay [7], -17.8% (inactive); in assay [8], -10.6% (inactive). Further, in assay [2], the inhibition of aggregation is 0.8% (inactive). Further, the results for the nuclei count in assay [2] and in assay [3] were 101% and 115%, respectively. In addition, the fluorescence slope in assay [4] was -0.306 (inactive); in assay [6] it was 0.00775 (inactive). Also, the NADPH fluorescence slope in assay [5] is -1.2e-05 (inactive).
For the compound `Cc1ccc(CNC(=O)C2CCN(S(=O)(=O)c3c(C)noc3C)CC2)cc1`, the cell count in assay [1] came out at 475. The inhibition in assay [1] is 4.8% (inactive); in assay [3] it was -2.1% (inactive); in assay [7], -1.36% (inactive); in assay [8], 6.94% (inactive). In addition, the inhibition of aggregation in assay [2] was 14% (inactive). For the same compound, the nuclei count in assay [2] was 91.5%; in assay [3], 104%. Also, the fluorescence slope in assay [4] is -0.493 (inactive); in assay [6], 0.00571 (inactive). In assay [5], the NADPH fluorescence slope was 8.6e-05 (inactive).
On to `CC(=O)N1CCc2cc(S(=O)(=O)NC(CC(C)C)C(=O)N3CCn4c3nc3ccccc34)ccc21` (centres undefined), for which the cell count in assay [1] worked out at 292. Also, the inhibition is 3.6% (inactive) in assay [1], 22.8% (inactive) in assay [3], 10.1% (inactive) in assay [7] and 9.41% (inactive) in assay [8]. Besides, the inhibition of aggregation in assay [2] is 8.8% (inactive). Also, the nuclei count stood at 104% in assay [2] and 63% in assay [3]. Further, the fluorescence slope in assay [4] is -0.329 (inactive); in assay [6], 0.0063 (inactive). In assay [5], the NADPH fluorescence slope was 5e-05 (inactive).
As to `CC1Cc2ccccc2N1C(=O)Cc1cccs1` (centres undefined), in assay [1], the cell count is 275. The inhibition in assay [1] is -3.1% (inactive); in assay [3], 18.4% (inactive); in assay [7], 7.14% (inactive); in assay [8], -1.13% (inactive). The inhibition of aggregation in assay [2] was 33.8% (inactive). The nuclei count came to 74.7% in assay [2] and 93.7% in assay [3]. Further, the fluorescence slope is -0.504 (inactive) in assay [4] and 0.00407 (inactive) in assay [6]. The NADPH fluorescence slope in assay [5] was -3.6e-05 (inactive).
On to `COc1cc(NS(=O)(=O)c2ccc(Br)s2)cc(OC)c1`, for which, in assay [1], the cell count is 596. The inhibition was 10.2% (inactive) in assay [1], -77.9% (inactive) in assay [3], 9.26% (inactive) in assay [7] and 10% (inactive) in assay [8]. Further, in assay [2], the inhibition of aggregation is -27.3% (inactive). In addition, the nuclei count is 99.5% in assay [2] and 94.3% in assay [3]. In addition, the fluorescence slope in assay [4] is -0.402 (inactive); in assay [6], 0.00547 (inactive). For the same compound, in assay [5], the NADPH fluorescence slope was 6.7e-05 (inactive).

The inhibition is the change of the read-out against control, counted positive when it falls.

The record behind these values is PubChem BioAssay.
